Measurements taken from ChEMBL document CHEMBL2417366, “Synthesis of novel isothiazolopyridines and their in vitro evaluation against Mycobacterium and Propionibacterium acnes” (Bioorg Med Chem, 2013).
≈ marks a conversion by molar mass, not a printed value. Calls of active or inactive are those of the source. The calls are words filed in the database; no cut-off is given here.

Key:
[1] = test system: Mycobacterium tuberculosis; test: Antibacterial activity against Mycobacterium tuberculosis H37Rv assessed as growth inhibition up to 250 ug/mL by BACTEC 460 radiometric assay; type: functional, organism-based
Cutibacterium acnes [2] = test: Antibacterial activity against Propionibacterium acnes PCM 2400 assessed as growth inhibition after 48 hrs by microplate Alamar blue assay; type: functional; settings: PCM 2400, 48 h
[3] = test system: Mycolicibacterium fortuitum; test: Induction of Mycobacterium fortuitum PCM 672 replication at 15.6 to 31.25 ug/mL after 48 hrs by microplate Alamar blue assay relative to control; type: organism-based
Procedure, shortened: (§1)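 M. fortuitum PCM 672 pre-grown in liquid 79 medium at 37°C for 24 h under aerobic conditions, then diluted to about 2 x 10^5 cfu/mL. Compounds were DMSO stocks (1 mg/mL) diluted in medium, tested at 0.97-250 µg/mL. Incubated at 37°C for 48 h, then Alamar Blue plus 20% Tween 80 added for 2 h more. Read by fluorescence. MIC was the lowest concentration preventing the blue-to-pink change (≥90% growth inhibition). Run two or three times; means and standard error reported.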

[4] = test system: Mycolicibacterium fortuitum; test: Antibacterial activity against Mycobacterium fortuitum PCM 672 assessed as growth inhibition up to 250 ug/mL after 48 hrs by microplate Alamar blue assay; type: functional, organism-based; procedure, shortened: as §1
Cutibacterium acnes [5] = test: Antibacterial activity against Propionibacterium acnes PCM 2400 assessed as growth inhibition up to 250 ug/mL after 48 hrs by microplate Alamar blue assay; type: functional, organism-based
Mycobacterium avium [6] = test: Antibacterial activity against Mycobacterium avium assessed as growth inhibition at 2 ug/mL relative to control; type: functional; settings: read-out: GI
[7] = test system: Mycolicibacterium fortuitum; test: Antibacterial activity against Mycobacterium fortuitum PCM 672 assessed as growth inhibition after 48 hrs by microplate Alamar blue assay; type: functional; settings: PCM 672, 48 h; procedure, shortened: as §1
Cutibacterium acnes [8] = test: Induction of Propionibacterium acnes PCM 2400 replication at 15.6 ug/mL after 48 hrs by microplate Alamar blue assay relative to control; type: organism-based
[9] = test system: Mycobacterium tuberculosis; test: Antibacterial activity against Mycobacterium tuberculosis H37Rv assessed as growth inhibition at 6.25 ug/mL by BACTEC 460 radiometric assay relative to control; type: functional; settings: read-out: GI
Procedure, shortened: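 M. tuberculosis H37Rv grown in BACTEC 12B medium and tested once at 6.25 μg/mL in a primary screen. Growth was read radiometrically on the BACTEC 460 system and reported as % inhibition.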

[10] = test system: Mycolicibacterium fortuitum; test: Bacteriostatic activity against Mycobacterium fortuitum PCM 672 at 0.97 to 250 ug/mL after 48 hrs by microplate Alamar blue assay relative to control; type: functional; procedure, shortened: as §1
[11] = test system: Mycobacterium tuberculosis; test: Antibacterial activity against Mycobacterium tuberculosis H37Rv assessed as growth inhibition by BACTEC 460 radiometric assay; type: functional
Procedure, shortened: (§2)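 Serial dilutions started at 6.25 μg/mL against H37Rv in BACTEC 12B medium, read on the BACTEC 460 radiometric system. MIC was taken as the lowest concentration inhibiting 99% of the inoculum.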

Mycobacterium avium [12] = test: Antibacterial activity against Mycobacterium avium assessed as growth inhibition at 12.5 ug/mL relative to control; type: functional, organism-based
[13] = Selectivity index, ratio of IC50 for African green monkey Vero cells to MIC99 for Mycobacterium tuberculosis H37Rv; type: functional
Procedure, shortened: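 Cytotoxicity was measured in VERO cells by serial dilution starting at 10× MIC where solubility in culture medium allowed, giving an IC50. SI = VERO IC50 ÷ MIC (99% inhibition) against M. tuberculosis H37Rv from the BACTEC 460 radiometric assay.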

Vero = test: Cytotoxicity against African green monkey Vero cells; type: cell-based; settings: Chlorocebus sabaeus
Procedure, shortened: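 VERO cells were exposed to serially diluted compound, starting at 10 x MIC where solubility in culture medium allowed. IC50 was determined, and the selectivity index was taken as VERO IC50 divided by the M. tuberculosis H37Rv MIC.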

Cutibacterium acnes [14] = test: Induction of Propionibacterium acnes PCM 2400 replication at 3.9 to 15.6 ug/mL after 48 hrs by microplate Alamar blue assay relative to control; type: organism-based
[15] = test system: Mycolicibacterium fortuitum; test: Induction of Mycobacterium fortuitum PCM 672 replication at 0.97 to 250 ug/mL after 48 hrs by microplate Alamar blue assay relative to control; type: organism-based; procedure, shortened: as §1
Mycobacterium avium [16] = test: Antibacterial activity against Mycobacterium avium assessed as growth inhibition; type: functional
[17] = test system: Mycobacterium tuberculosis; test: Antibacterial activity against Mycobacterium tuberculosis assessed as growth inhibition; type: functional
[18] = test system: Mycobacterium tuberculosis; test: Antibacterial activity against Mycobacterium tuberculosis H37Rv assessed as growth inhibition at 0.125 ug/mL by BACTEC 460 radiometric assay relative to control; type: functional; settings: read-out: GI
Cutibacterium acnes [19] = test: Bacteriostatic activity against Propionibacterium acnes PCM 2400 at 0.97 to 250 ug/mL after 48 hrs by microplate Alamar blue assay relative to control; type: functional
[20] = test system: Mycobacterium tuberculosis; test: Antibacterial activity against Mycobacterium tuberculosis H37Rv assessed as growth inhibition; type: functional; settings: for MIC: Mycobacterium tuberculosis, H37Rv; procedure, shortened: as §2
Cutibacterium acnes [21] = test: Induction of Propionibacterium acnes PCM 2400 replication at 0.97 to 250 ug/mL after 48 hrs by microplate Alamar blue assay relative to control; type: organism-based

Compound: Cc1cc(C)c2c(=O)n(CCOC(=O)NC(C)(C)C)sc2n1
- growth inhibition (GI) [1]: inactive
- MIC90 (Cutibacterium acnes [2]): 3.2 µg/mL (≈ 9.89 µM)
- Activity [3]: 10%

Compound: Cc1cc(C)c2c(OCCOC(=O)Nc3ccccc3)nsc2n1
- growth inhibition (GI) [1]: inactive
- growth inhibition (GI) [4]: inactive
- growth inhibition (GI) (Cutibacterium acnes [5]): inactive

Compound: CC[C@H]1OC(=O)[C@H](C)[C@@H](O[C@H]2C[C@@](C)(OC)[C@@H](O)[C@H](C)O2)[C@H](C)[C@@H](O[C@@H]2O[C@H](C)C[C@H](N(C)C)[C@H]2O)[C@](C)(OC)C[C@@H](C)C(=O)[C@H](C)[C@@H](O)[C@]1(C)O [CLARITHROMYCIN]
- inhibition of growth at 2 µg/mL (Mycobacterium avium [6]): 98%

Compound: NNC(=O)c1ccncc1 [ISONIAZID]
- MIC50 [7]: 0.322 µg/mL (≈ 2.35 µM)
- MIC90 [7]: > 250 µg/mL

Compound: Cc1cc(C)c2c(=O)n(CN(Cc3ccccc3)Cn3sc4nc(C)cc(C)c4c3=O)sc2n1
- Activity (Cutibacterium acnes [8]): 10%
- inhibition of growth at 6.25 µg/mL [9]: 6%

Compound: Cc1cc(C)c2c(=O)n(CCOC(=O)Nc3ccccc3)sc2n1
- growth inhibition (GI) [4]: inactive
- growth inhibition (GI) (Cutibacterium acnes [5]): inactive
- inhibition of growth at 6.25 µg/mL [9]: 12%
- inhibition (INH) [10]: 42%

Compound: Cc1cc(C)c2c(OCCOC(=O)NC(C)(C)C)nsc2n1
- inhibition of growth at 6.25 µg/mL [9]: 16%

Compound: Cc1cc(C)c2c(=O)n(CC(O)CN3CCN(c4cccc(C(F)(F)F)c4)CC3)sc2n1 (stereo not drawn)
- MIC99 [11]: 1.56 µg/mL (≈ 3.34 µM)
- growth inhibition (GI) (Mycobacterium avium [12]): inactive
- Selectivity Index [13]: 2.69
- inhibition of growth at 6.25 µg/mL [9]: 100%
- IC50 (Vero): 4.2 µg/mL (≈ 9 µM)

Compound: Cc1cc(C)c2c(=O)n(CCCN3CCN(c4cccc(Cl)c4)CC3)sc2n1
- MIC99 [11]: 6.25 µg/mL (≈ 15 µM)
- growth inhibition (GI) (Mycobacterium avium [12]): inactive
- Selectivity Index [13]: 0.53
- inhibition of growth at 6.25 µg/mL [9]: 100%
- IC50 (Vero): 3.3 µg/mL (≈ 7.91 µM)

Compound: CCNC(=O)OCCn1sc2nc(C)cc(C)c2c1=O
- growth inhibition (GI) (Cutibacterium acnes [5]): inactive
- inhibition of growth at 6.25 µg/mL [9]: 17%
- MIC50 (Cutibacterium acnes [2]): 6.9 µg/mL (≈ 23.4 µM)

Compound: CC[C@H]1OC(=O)[C@H](C)[C@@H](O[C@H]2C[C@@](C)(OC)[C@@H](O)[C@H](C)O2)[C@H](C)[C@@H](O[C@@H]2O[C@H](C)C[C@H](N(C)C)[C@H]2O)[C@](C)(O)C[C@@H](C)C(=O)[C@H](C)[C@@H](O)[C@]1(C)O [ERYTHROMYCIN]
- MIC50 (Cutibacterium acnes [2]): < 1 µg/mL
- MIC90 (Cutibacterium acnes [2]): < 1 µg/mL

Compound: CCCCNC(=O)OCCOc1nsc2nc(C)cc(C)c12
- Activity (Cutibacterium acnes [14]): > 50%
- growth inhibition (GI) [1]: inactive
- MIC50 [7]: 125 µg/mL (≈ 386 µM)
- growth inhibition (GI) [4]: inactive

Compound: CCNC(=O)OCCOc1nsc2nc(C)cc(C)c12
- growth inhibition (GI) (Cutibacterium acnes [5]): inactive
- inhibition of growth at 6.25 µg/mL [9]: 6%
- MIC50 (Cutibacterium acnes [2]): 184 µg/mL (≈ 623 µM)
- Activity [15]: 10%

Compound: COc1ccccc1CN(Cn1sc2nc(C)cc(C)c2c1=O)Cn1sc2nc(C)cc(C)c2c1=O
- growth inhibition (GI) [1]: inactive
- MIC50 [7]: < 1 µg/mL
- MIC90 [7]: < 1 µg/mL
- growth inhibition (GI) (Cutibacterium acnes [5]): inactive
- MIC50 (Cutibacterium acnes [2]): 38 µg/mL (≈ 72.8 µM)

Compound: Cc1cc(C)c2c(=O)n(CN3CCN(c4ccc([N+](=O)[O-])cc4)CC3)sc2n1
- MIC (Mycobacterium avium [16]): < 1 µg/mL
- MIC50 [7]: 197 µg/mL (≈ 493 µM)
- growth inhibition (GI) [4]: inactive
- growth inhibition (GI) (Cutibacterium acnes [5]): inactive
- MIC [17]: < 1 µg/mL

Compound: CCCCNC(=O)OCCn1sc2nc(C)cc(C)c2c1=O
- growth inhibition (GI) [1]: inactive
- MIC50 [7]: 125 µg/mL (≈ 386 µM)
- growth inhibition (GI) [4]: inactive
- growth inhibition (GI) (Cutibacterium acnes [5]): inactive

Compound: CO[C@H]1/C=C/O[C@@]2(C)Oc3c(C)c(O)c4c(O)c(c(/C=N/N5CCN(C)CC5)c(O)c4c3C2=O)NC(=O)/C(C)=C\C=C\[C@H](C)[C@H](O)[C@@H](C)[C@@H](O)[C@@H](C)[C@H](OC(C)=O)[C@@H]1C [RIFAMPIN]
- MIC99 [11]: 0.125 µg/mL (≈ 0.152 µM)
- inhibition of growth at 0.125 µg/mL [18]: 98%
- IC50 (Vero): 58 µg/mL (≈ 70.5 µM)

Compound: Cc1cc(C)c2c(OCCOCCOc3ccccc3)nsc2n1
- growth inhibition (GI) [1]: inactive
- growth inhibition (GI) (Cutibacterium acnes [5]): inactive

Compound: Cc1cc(C)c2c(=O)n(CN(Cc3ccccn3)Cn3sc4nc(C)cc(C)c4c3=O)sc2n1
- growth inhibition (GI) (Cutibacterium acnes [5]): inactive
- inhibition of growth at 6.25 µg/mL [9]: 4%
- inhibition (INH) (Cutibacterium acnes [19]): 36%

Compound: Cc1cc(C)c2c(=O)n(CN(Cc3ccc(Cl)cc3)Cn3sc4nc(C)cc(C)c4c3=O)sc2n1
- growth inhibition (GI) [1]: inactive
- growth inhibition (GI) (Cutibacterium acnes [5]): inactive

Compound: Cc1cc(C)c2c(=O)n(CO)sc2n1
- growth inhibition (GI) [20]: 65%
- MIC [20]: 12.5 µg/mL (≈ 59.5 µM)

Compound: Cc1cc(C)c2c(=O)n(CCOCCOc3ccccc3)sc2n1
- MIC99 [11]: 6.25 µg/mL (≈ 18.1 µM)
- Selectivity Index [13]: 0.68
- inhibition of growth at 6.25 µg/mL [9]: 100%
- IC50 (Vero): 4.1 µg/mL (≈ 11.9 µM)

Compound: Cc1cc(C)c2c(=O)n(CCN3CCN(c4ccc([N+](=O)[O-])cc4)CC3)sc2n1
- MIC (Mycobacterium avium [16]): < 1 µg/mL
- growth inhibition (GI) [4]: inactive
- MIC50 (Cutibacterium acnes [2]): < 1 µg/mL
- MIC90 (Cutibacterium acnes [2]): < 1 µg/mL
- inhibition (INH) [10]: 40%
- MIC [17]: < 1 µg/mL

Compound: O=c1c2ccccc2sn1CO
- growth inhibition (GI) [20]: 100%
- MIC [20]: 12.5 µg/mL (≈ 69 µM)

Compound: Cc1cc(C)c2c(=O)n(CC(O)CN3CCC(Cc4ccccc4)CC3)sc2n1 (stereo not drawn)
- MIC99 [11]: 6.25 µg/mL (≈ 15.2 µM)
- Selectivity Index [13]: 0.25
- inhibition of growth at 6.25 µg/mL [9]: 100%
- IC50 (Vero): 1.6 µg/mL (≈ 3.89 µM)

Compound: COc1ccc(CN(Cn2sc3nc(C)cc(C)c3c2=O)Cn2sc3nc(C)cc(C)c3c2=O)cc1
- growth inhibition (GI) [1]: inactive
- Activity (Cutibacterium acnes [21]): 10%

Compound: Cc1cc(C)c2c(=O)n(CC(=O)N3CCN(C)CC3)sc2n1
- MIC99 [11]: 6.25 µg/mL (≈ 19.5 µM)
- Selectivity Index [13]: 1.12
- inhibition of growth at 6.25 µg/mL [9]: 100%
- IC50 (Vero): 7 µg/mL (≈ 21.8 µM)

Compound: COc1ccc(CN(Cn2sc3nc(C)cc(C)c3c2=O)Cn2sc3nc(C)cc(C)c3c2=O)cc1OC
- growth inhibition (GI) [4]: inactive
- Activity (Cutibacterium acnes [21]): 10%
- inhibition of growth at 6.25 µg/mL [9]: 8%
- inhibition (INH) [10]: 21%

Compound: Cc1cc(C)c2c(=O)n(CN(Cc3ccccc3Cl)Cn3sc4nc(C)cc(C)c4c3=O)sc2n1
- growth inhibition (GI) [1]: inactive
- growth inhibition (GI) (Cutibacterium acnes [5]): inactive
